Screens from PubChem BioAssay.
IMP-1 inh – IMP-1 metallo-beta-lactamase inhibitors, primary screen, biochemical, epi-absorbance readout, Pseudomonas aeruginosa enzyme; inhibition, % at 5.6 µM; purified IMP-1, nitrocefin hydrolysis, epi-absorbance fluorescence; 290,000 tested, 0.45% active; AID 1556, 2009;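 active = inhibition above the mean plus 3 SD of all compounds in the same screening run, cut at about 4.5% in these data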
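System: purified IMP-1; amount: IMP-1 0.2 nM before substrate addition; compound: single dose, 5.6 µM; times: 25 °C, 15 min preincubation, 25 min reaction; signal: Epi-absorbance via hydrolysed-nitrocefin quenching of white-plate fluorescence, 480/530 nm, EDTA stop; benchmarks: DMSO with and without IMP-1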
aSyn UTR inh – MLPCN primary screen, SNCA 5' untranslated region; alpha-synuclein 5'UTR reporter, inhibitor activity; AID 1813, 2009; 300,000 tested, 0.82% active; inhibition, % (tested at 7.5 µM); in the data active = inhibition above about 60%;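 note: H4 neuroglioblastoma cells stably carrying SNCA 5'UTR luciferase fusion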
VIM-2 inhibitor – VIM-2 metallo-beta-lactamase inhibitors, primary screen, biochemical, epi-absorbance readout, Pseudomonas aeruginosa enzyme; inhibition, % at 5.6 µM; purified VIM-2, nitrocefin hydrolysis, epi-absorbance fluorescence; 290,000 tested, 0.89% active;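 active = inhibition above the mean of all tested compounds plus 3 SD, cutoff set per screening run, cut at about 7.5% in these data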;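 note: red hydrolysis product quenches plate fluorescence so inhibitors raise well fluorescence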
Jurkat NFkB inh – inhibitors of induced NF-kB luciferase reporter, primary screen, TCR NF-kB activation inhibitor project, cell-based, luminescence, uHTS. Jurkat, PMA/ionomycin-induced NF-kB luciferase reporter. inhibition, % at 4 µM. 330,000 tested, 0.53% active. AID 435003, 2010; in the data active = inhibition above about 50%
697 NFkB inh – inhibitors of PMA/ionomycin-induced NF-kB reporter, 697 cells, primary screen, B-cell NF-kB inhibitor project, cell-based, luminescence, uHTS; AID 435022, 2010; 330,000 tested, 0.33% active; 697 B-cell NF-kB luciferase reporter, 16 h; inhibition, % at 4 µM; in the data active = inhibition above about 35%
Mdm2 MdmX PPI – inhibitors of human Mdm2-MdmX association, primary screen, cell-based, luminescence, split luciferase, SaOS-2, uHTS; 330,000 tested, 3% active; inhibition, % at 8 µM; AID 485346, 2010; Protein Mdm4 (Homo sapiens) + E3 ubiquitin-protein ligase Mdm2 (Homo sapiens), …; SaOS-2 split-luciferase Mdm2/MdmX complementation;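 active = inhibition of at least 50% at 8 µM in the primary screen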
697 NFkB conf – PMA/ionomycin-induced NF-kB reporter inhibitors, 697 retest, confirmation, B-cell NF-kB inhibitor project, cell-based, luminescence, single concentration | 2,000 tested, 35% active | shares compounds with 697 NFkB inh | inhibition, % at 4 µM | 697 B-cell NF-kB luciferase, 16 h; in the data active = inhibition mostly above about 28%, no sharp cut-off; inactive = mostly below about 22%
Mdm2-MdmX conf – Mdm2-MdmX complex disruptors, retested hits, confirmation, luminescence, single concentration. shares compounds with Mdm2 MdmX PPI. Mdm2-MdmX binding, luminescent assay. inhibition, % at 8 µM. 10,000 tested, 55% active; in the data active = inhibition above about 40%
Full FLuc ctr – full-length luciferase signal inhibition, confirmation, counter-screen for Mdm2/MdmX interaction inhibitor project, cell-based, single concentration, SaOS-2 | shares compounds with Mdm2 MdmX PPI | SaOS-2 full-length luciferase counterscreen, luminescence | inhibition, % at 8 µM | 6,200 tested, 77% active;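 active = mean inhibition at 8 µM reaching about 37%, which flags the compound as non-specific, limit read from the data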;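 note: p53-null SaOS-2 cells with luciferase driven by a doxycycline-inducible promoter; compound on cells about two nights before reading with doxycycline added after day one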
A number is an active result; - = inactive; ? = inconclusive; . = no result given. A selection: hits, their analogues and other compounds. The true share with any hit is near 4.7%.

SMILES	IMP-1 inh	aSyn UTR inh	VIM-2 inhibitor	Jurkat NFkB inh	697 NFkB inh	Mdm2 MdmX PPI	697 NFkB conf	Mdm2-MdmX conf	Full FLuc ctr
Cc1ccc2nc(Cl)c(/C=N/Nc3ccc(C(=O)O)cc3)cc2c1	-	-	-	-	-	-	-	.	.
Cn1c(-c2ccccc2)cc2onc(-c3ccccc3)c2c1=O	.	.	.	-	-	62	-	-	113
Cc1sc(NC(=O)c2ccco2)c(C(c2cccnc2)N2CCC(C)CC2)c1C (configuration not stated)	-	-	-	-	36	74	-	76	77
Cn1c(=O)cc(OCCCC(=O)NC2CCCC2)c2ccccc21	-	-	-	-	69	67	46	48	86
CC(C)c1ccc(NC(=O)[C@H](Cc2c[nH]c3ccccc23)NC(=O)[C@@H]2Cc3ccccc3CN2)cc1	-	?	-	-	-	96.4	-	78.8	-
CC(C)COc1cccc(-c2cc(C(=O)N/N=C/c3ccncc3)c3ccccc3n2)c1	-	.	-	-	-	81	-	84	47
Cc1ccc(-n2nc3c(=O)n(CCCC(=O)NCc4ccc(F)cc4)nc(C)c3c2C)cc1	-	-	-	-	39.1	-	-	.	.
COc1ccc(-c2nc(-c3ccc(C(=O)O)cc3)no2)cc1	.	-	.	-	-	-	-	.	.
CC(C)N(c1ccccc1)c1ccc(NC(=O)CCl)cc1	-	-	-	-	35	97	-	99	51
Cc1cc(C)c(NS(=O)(=O)c2ccc(NC(=O)c3cccs3)cc2)c(C)c1	-	-	-	-	-	-	.	.	.
CCOc1cc2nc(-c3ccc(OC)c(OC)c3)nc(N3CCOCC3)c2cc1OC	-	-	-	-	45	53	38	45	83
CCOc1ccc(CNC(=O)c2cc3oc4ccccc4c3n2C)cc1	-	-	-	-	-	85	-	88	-
Cc1ccc(Nc2nc(NCc3ccco3)c3ccccc3n2)cc1	-	-	-	-	-	70.1	-	-	.
CCOC(=O)c1sc(NC(=O)c2cc(-c3ccccc3C)nc3ccccc23)c(C#N)c1C	-	-	-	-	36	97	40	92	-
CCN(CC)CCC(=O)N1c2ccccc2Sc2ccc(Cl)cc21	.	-	.	-	-	56	.	-	65
CCn1c(SCC(=O)c2ccc(OC)cc2)nnc1C(C)NC(=O)c1ccc(OC)cc1 (configuration not stated)	-	-	-	-	-	-	.	.	.
CC(C)c1ccc(/C=C2\SC(=S)N(CCC(=O)N3CCCCC3CCO)C2=O)cc1 (configuration not stated)	-	-	-	-	69.5	61.7	70.8	50.3	-
COc1ccc(CCNC(=O)COc2ccc(S(=O)(=O)NC(C)C)cc2Cl)cc1OC	-	-	-	-	-	-	.	.	.
Cc1ccnc2nc(C(=O)OCC(=O)N3CC(C)CC(C)C3)nn12 (configuration not stated)	.	.	.	-	-	-	.	.	.
O=C(CCN1CCOCC1)Nc1ccc(Cl)cc1	-	-	-	-	-	-	.	.	.
Cc1oc(-c2ccccc2Cl)nc1CSCC(=O)N1CCCC1	-	-	-	-	-	78	-	84	-
COC(=O)c1ccc(-n2nnnc2SCC(=O)Nc2cc(OC)ccc2OC)cc1	-	-	-	-	-	-	.	.	.
O=C(N/N=C/c1cccc([N+](=O)[O-])c1)c1cccc(Br)c1	-	-	-	-	-	-	.	.	.
COc1ccc(NC(=O)N(C)C[C@@H]2Oc3ccc(NC(=O)NC(C)C)cc3CC(=O)N([C@H](C)CO)C[C@@H]2C)cc1	.	.	.	-	-	-	.	.	.
CC(=O)/C(C#N)=C1\NC(=O)C(Cc2ccc(C)c(C)c2)S1 (configuration not stated)	-	-	-	-	-	83.7	-	90.7	-
SMILES	IMP-1 inh	aSyn UTR inh	VIM-2 inhibitor	Jurkat NFkB inh	697 NFkB inh	Mdm2 MdmX PPI	697 NFkB conf	Mdm2-MdmX conf	Full FLuc ctr
CCCn1c(N)c(C(=O)CSc2nc3ccccc3s2)c(=O)[nH]c1=O	-	-	-	-	-	82	-	79	49
CCN1C[C@@H]2[C@@H]3C(=O)N(C)C(=O)[C@@H]3[C@](CC)(C(=O)OC)N2C1=NC	.	.	.	.	-	-	.	.	.
Cc1oc2cc3oc(=O)c(CCC(=O)NCCN4CCOCC4)c(C)c3cc2c1C	-	-	-	-	-	-	.	.	.
CCOc1ccc(-n2cc(C(=O)N3CCCCCC3)c3cc(OC)c(OC)cc3c2=O)cc1	-	.	-	-	-	-	.	.	.
COc1ccc(OC)c(S(=O)(=O)Nc2ccc(-c3ccc4nnc(C)n4n3)cc2)c1	.	-	.	-	50.2	51.1	39.0	61.0	65.1
CCc1nc(SCC(=O)N2c3ccccc3CC2C)c2c(C)c(C)sc2n1 (configuration not stated)	-	-	-	-	-	98.0	-	93.0	52.8
Cc1ccc2c(c1)cc(C(=O)NCc1ccccc1)n2C	-	-	-	-	-	84.9	-	55.5	52.1
Nc1nc(NCC(=O)O)nc(NC2CCCCC2)c1[N+](=O)[O-]	-	-	-	-	-	-	.	.	.
Cc1onc(-c2ccccc2Cl)c1C(=O)N1CCN(C=O)CC1	-	-	-	-	-	-	.	.	.
